The source made the active and inactive calls. No cut-off for these calls is given here.
Tests used:
[1] = target: Heat shock protein HSP 90-beta (Homo sapiens) (UniProt P08238); test: Inhibition of HSP90 in gefitinib-resistant human NCI-H1975 cells assessed as downregulation of Tyr1068 phosphorylated EGFR level at 1 to 100 uM after 24 hrs by Western blot method; assay type: cell-based
Method in brief: (§1)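 Dose-response immunoblotting: H1975 cells incubated 24 h with increasing compound concentrations, then lysates probed by Western blot for Hsp90 clients (EGFR, Her2, Met, Akt), downstream signaling proteins and Hsp70. Geldanamycin (1 μM) positive control; DMSO negative control.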

[2] = target: Heat shock protein HSP 90-beta (Homo sapiens) (UniProt P08238); test: Inhibition of HSP90 in gefitinib-resistant human NCI-H1975 cells assessed as degradation of MET after 24 hrs by Western blot method; assay type: cell-based; method in brief: as §1
[3] = target: Heat shock protein HSP 90-beta (Homo sapiens) (UniProt P08238); test: Inhibition of HSP90 in gefitinib-resistant human NCI-H1975 cells assessed as degradation of EGFR after 24 hrs by Western blot method; assay type: cell-based; method in brief: as §1
[4] = target: Heat shock protein HSP 90-beta (Homo sapiens) (UniProt P08238); test: Inhibition of HSP90 in gefitinib-resistant human NCI-H1975 cells assessed as degradation of MET at 40 uM after 24 hrs by Western blot method; assay type: cell-based
Method in brief: (§2)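 H1975 cells treated 24 h with each compound at 40 μM; Hsp90 client proteins and Hsp70 probed by Western blot. Geldanamycin (1 μM) as positive control, DMSO as negative control.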

[5] = target: Heat shock protein HSP 90-beta (Homo sapiens) (UniProt P08238); test: Inhibition of HSP90 in gefitinib-resistant human NCI-H1975 cells assessed as degradation of HER2 at 40 uM after 24 hrs by Western blot method; assay type: cell-based; method in brief: as §2
NCI-H1975 [6] = test: Antiproliferative activity against gefitinib-resistant human NCI-H1975 cells after 1 to 3 days by MTS assay; assay type: functional
Method in brief: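 H1975 (gefitinib-resistant NSCLC, T790M/L858R EGFR) cells exposed to compound at a range of concentrations; viability read by MTS assay at 1, 2 and 3 days of treatment. Data given as mean ± SD, n = 4.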

[7] = target: Heat shock protein HSP 90-beta (Homo sapiens) (UniProt P08238); test: Inhibition of HSP90 in gefitinib-resistant human NCI-H1975 cells assessed as degradation of HER2 after 24 hrs by Western blot method; assay type: cell-based; method in brief: as §1
[8] = target: Heat shock protein HSP 90-beta (Homo sapiens) (UniProt P08238); test: Inhibition of HSP90 in gefitinib-resistant human NCI-H1975 cells assessed as transcriptional upregulation of Hsp70 at 40 uM after 24 hrs by Western blot method; assay type: cell-based; method in brief: as §2
[9] = target: Heat shock protein HSP 90-beta (Homo sapiens) (UniProt P08238); test: Inhibition of HSP90 in gefitinib-resistant human NCI-H1975 cells assessed as degradation of AKT at 40 uM after 24 hrs by Western blot method; assay type: cell-based; method in brief: as §2
NCI-H1975 [10] = test: Downregulation of ERK1/2 in gefitinib-resistant human NCI-H1975 cells at 1 to 100 uM after 24 hrs by Western blot method; assay type: functional, cell-based; method in brief: as §1
[11] = target: Heat shock protein HSP 90-beta (Homo sapiens) (UniProt P08238); test: Inhibition of HSP90 in gefitinib-resistant human NCI-H1975 cells assessed as transcriptional upregulation of Hsp70 after 24 hrs by Western blot method; assay type: cell-based; method in brief: as §1
[12] = target: Heat shock protein HSP 90-beta (Homo sapiens) (UniProt P08238); test: Inhibition of HSP90 in gefitinib-resistant human NCI-H1975 cells assessed as downregulation of Ser473 phosphorylated AKT level at 1 to 100 uM after 24 hrs by Western blot method; assay type: cell-based; method in brief: as §1
[13] = target: Heat shock protein HSP 90-beta (Homo sapiens) (UniProt P08238); test: Inhibition of HSP90 in gefitinib-resistant human NCI-H1975 cells assessed as downregulation of Thr202/Tyr204 phosphorylated ERK1/2 level at 1 to 100 uM after 24 hrs by Western blot method; assay type: cell-based; method in brief: as §1
[14] = target: Heat shock protein HSP 90-beta (Homo sapiens) (UniProt P08238); test: Inhibition of HSP90 in gefitinib-resistant human NCI-H1975 cells assessed as degradation of EGFR at 40 uM after 24 hrs by Western blot method; assay type: cell-based; method in brief: as §2
[15] = target: Heat shock protein HSP 90-beta (Homo sapiens) (UniProt P08238); test: Inhibition of HSP90 in gefitinib-resistant human NCI-H1975 cells assessed as degradation of AKT after 24 hrs by Western blot method; assay type: cell-based; method in brief: as §1

Chain of Heat shock protein HSP 90-beta (Homo sapiens) (P08238 whole entry): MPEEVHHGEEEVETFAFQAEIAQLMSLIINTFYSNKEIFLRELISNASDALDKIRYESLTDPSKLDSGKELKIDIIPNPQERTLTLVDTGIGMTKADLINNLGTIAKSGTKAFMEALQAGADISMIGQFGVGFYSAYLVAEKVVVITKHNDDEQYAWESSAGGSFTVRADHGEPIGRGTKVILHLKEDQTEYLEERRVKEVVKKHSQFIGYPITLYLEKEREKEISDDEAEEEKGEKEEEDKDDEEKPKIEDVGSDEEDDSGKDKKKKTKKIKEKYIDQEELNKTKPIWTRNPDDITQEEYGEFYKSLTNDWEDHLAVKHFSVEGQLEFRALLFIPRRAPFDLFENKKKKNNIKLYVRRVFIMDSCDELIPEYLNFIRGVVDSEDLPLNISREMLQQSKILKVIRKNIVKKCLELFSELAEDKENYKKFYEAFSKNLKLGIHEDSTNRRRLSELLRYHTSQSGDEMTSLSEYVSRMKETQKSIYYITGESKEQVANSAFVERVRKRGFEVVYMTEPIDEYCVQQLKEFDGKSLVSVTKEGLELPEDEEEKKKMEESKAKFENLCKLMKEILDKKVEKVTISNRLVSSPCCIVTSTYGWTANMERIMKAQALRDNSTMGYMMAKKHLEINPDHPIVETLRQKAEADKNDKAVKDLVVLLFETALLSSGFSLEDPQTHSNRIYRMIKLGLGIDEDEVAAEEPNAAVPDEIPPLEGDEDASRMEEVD

Compound: COc1cc(/C=C/C(=O)c2cc(Cl)c(O)cc2O)cc(OC)c1OC
- inhibition [1]: Active
- inhibition [2]: Dose-dependent effect
- inhibition [3]: Dose-dependent effect
- inhibition [4]: Active
- inhibition [5]: Active
- GI50 (NCI-H1975 [6]): 48 µM
- inhibition (NCI-H1975 [6]): Dose-dependent effect
- inhibition [7]: Dose-dependent effect
- inhibition [8]: Active
- inhibition [9]: Active
- Activity (NCI-H1975 [10]): inactive
- inhibition [11]: Dose-dependent effect
- inhibition [12]: Active
- inhibition [13]: Active
- inhibition [14]: Active
- inhibition [15]: Dose-dependent effect

Compound: CCNC(=O)c1n[nH]c(-c2cc(Cl)c(O)cc2O)c1-c1ccc(OC)cc1
- GI50 (NCI-H1975 [6]): 1 µM

Compound: CCCCn1c(Cc2cc(OC)c(OC)c(OC)c2)nc2c(N)ncnc21
- GI50 (NCI-H1975 [6]): 50 µM

Compound: O=C(/C=C/c1ccc(O)cc1O)c1cc(Cl)c(O)cc1O
- inhibition (NCI-H1975 [6]): Dose-dependent effect

Compound: COc1ccc(/C=C/C(=O)c2cc(Cl)c(O)cc2O)c(OC)c1
- inhibition (NCI-H1975 [6]): Dose-dependent effect

Reference: ChEMBL document CHEMBL3098079, “Discovery of hybrid Hsp90 inhibitors and their anti-neoplastic effects against gefitinib-resistant non-small cell lung cancer (NSCLC)” (2014)
